According to ChEMBL document CHEMBL3272174, “Molecular structural effects involved in the interaction of quinolinemethanolamines with DNA. Implications for antimalarial action” (1977):
Calls of active or inactive are those of the source.

Tests used:
Calf thymus DNA [1] = assay: Binding affinity to sonicated calf thymus DNA by viscometric titrations; assay type: nucleic-acid assay; settings: Bos taurus
How it was run: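 Sonicated calf thymus DNA (1.0-3.0 mL) titrated with small aliquots of concentrated drug stock in a semimicro Ubbelohde dilution viscometer at 25 °C, in standard buffer. Volume change stayed at or below 3%, and DNA dilution was corrected. Reduced specific viscosity ratio plotted against drug/nucleotide molar ratio.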

Calf thymus DNA [2] = assay: Binding affinity to sonicated calf thymus DNA at 10^-3 M by spectroscopy; assay type: nucleic-acid assay; settings: Bos taurus
How it was run: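 Difference spectra: sonicated calf thymus DNA (2.3×10^-3 M) and drug (3.5×10^-4 M) in standard pH 7.0 phosphate/EDTA buffer were loaded in separate compartments of 10-mm tandem cells to set a baseline. Equal volumes were then mixed and read against the separated solutions.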

Calf thymus DNA [3] = assay: Binding affinity to calf thymus DNA assessed as melting temperature at 10^-4 M by thermal denaturation assay; assay type: nucleic-acid assay; settings: Bos taurus
How it was run: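 Calf thymus DNA dissolved in standard buffer (3.8×10^-3 M NaH2PO4, 5×10^-4 M EDTA, pH 7.0, ionic strength 0.0095) and dialyzed against it. Thermal denaturation: DNA at 10^-4 M (nucleotide equivalents), drug at 10^-4 M. Absorbance recorded as a function of temperature in stoppered 1.0-cm quartz cuvettes, with a thermistor in the cell block.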

Plasmodium berghei [4] = assay: Antimalarial activity against Plasmodium berghei infected in mouse assessed as increase in mean survival time at 320 mg/kg measured after 60 days post infection relative to control; assay type: functional
How it was run: (§1)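 Tested at Walter Reed Army Institute of Research (communicated data) in mice infected with P. berghei. Five mice per test. Read-out is the increase in mean survival time (ΔMST, days) over the control group. Activity is defined as ΔMST above 6.1 days. Cure (C) is scored when at least one of the five mice survives to 60 days postinfection.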

Plasmodium berghei [5] = assay: Antimalarial activity against Plasmodium berghei infected in mouse assessed as increase in mean survival time at 40 mg/kg measured after 60 days post infection relative to control; assay type: functional; how it was run: as §1
Plasmodium berghei [6] = assay: Antimalarial activity against Plasmodium berghei infected in mouse assessed as increase in mean survival time at 160 mg/kg measured after 60 days post infection relative to control; assay type: functional; how it was run: as §1
Plasmodium berghei [7] = assay: Antimalarial activity against Plasmodium berghei infected in mouse assessed as increase in mean survival time at 80 mg/kg measured after 60 days post infection relative to control; assay type: functional; how it was run: as §1
Plasmodium berghei [8] = assay: Antimalarial activity against Plasmodium berghei infected in mouse assessed as increase in mean survival time at 640 mg/kg measured after 60 days post infection relative to control; assay type: functional; how it was run: as §1
Escherichia coli [9] = assay: Binding affinity to closed circular superhelical Escherichia coli ColE1 DNA by viscometric titrations
Escherichia coli [10] = assay: Inhibition of Escherichia coli RNA polymerase assessed as reduction in RNA transcription at compound/DNA molar ratio of 1
Plasmodium berghei [11] = assay: Antimalarial activity against Plasmodium berghei infected in mouse assessed as increase in mean survival time at 80 to 640 mg/kg measured after 60 days post infection relative to control; assay type: functional, organism-based
Calf thymus DNA [12] = assay: Binding affinity to calf thymus DNA assessed as melting temperature at 10^-5 M by thermal denaturation assay; assay type: nucleic-acid assay; settings: Bos taurus
How it was run: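 Thermal melting of dialyzed calf thymus DNA (10^-4 M nucleotide) with drug at 10^-5 M, in standard phosphate/EDTA buffer at pH 7.0. Absorbance followed against temperature in 1.0-cm stoppered quartz cuvettes, with temperature monitored by a cell-block thermistor.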

Activity (Calf thymus DNA [1]) | Activity (Escherichia coli [9]) | Structure (SMILES) | Activity (Calf thymus DNA [2]) | Tm (Calf thymus DNA [3]) [°C] | other results
Active |  | C=C[C@H]1CN2CC[C@H]1C[C@H]2[C@H](O)c1ccnc2ccc(OC)cc12 | Active | 66.3 | 
 |  | COc1cccc2c1C(=O)c1c(O)c3c(c(O)c1C2=O)C[C@@](O)(C(C)=O)C[C@@H]3O[C@H]1C[C@H](N)[C@H](O)[C@H](C)O1 |  |  | Activity (Escherichia coli [10]): Active
inactive | inactive | O[C@@H](c1cc(C(F)(F)F)nc2c(C(F)(F)F)cccc12)[C@H]1CCCCN1 (relative stereo) | Active | 63 | Activity (Escherichia coli [10]): inactive; Activity (Plasmodium berghei [11]): Active
Active | inactive | CCN(CC)CCCC(C)Nc1ccnc2cc(Cl)ccc12 (configuration not stated) |  |  | Tm (Calf thymus DNA [12]): 75 °C
Active | Active | CCN(CC)CCCC(C)Nc1c2ccc(Cl)cc2nc2ccc(OC)cc12 (configuration not stated) |  |  | Tm (Calf thymus DNA [12]): 88 °C
 | inactive | NCCCCN |  |  | 

Structure (SMILES) | Activity (Calf thymus DNA [1]) | Activity (Escherichia coli [9]) | Activity (Calf thymus DNA [2]) | Tm (Calf thymus DNA [3]) [°C] | other results
NC(=O)c1cc(C(O)C2CCCCN2)c2cccc(C(F)(F)F)c2n1 (configuration not stated) | Active | inactive | Active | 64.9 | fold change (FC) (Plasmodium berghei [4]): 0.7; fold change (FC) (Plasmodium berghei [5]): 0.3; fold change (FC) (Plasmodium berghei [6]): 0.5; fold change (FC) (Plasmodium berghei [7]): 0.3; fold change (FC) (Plasmodium berghei [8]): 7.9
OC(c1cc(C(F)(F)F)nc2c(F)cccc12)C1CCCCN1 (configuration not stated) | inactive | inactive | Active | 61.5 | fold change (FC) (Plasmodium berghei [4]): 7.1; fold change (FC) (Plasmodium berghei [7]): 4.1
